Experimental data reported in ChEMBL document CHEMBL1132258, “gamma-Aminobutyrate-A receptor modulation by 3-aryl-1-(arylsulfonyl)- 1,4,5,6-tetrahydropyridazines” (J Med Chem, 1999).
pIC50: −log10 of the molar value.

Tests used:
[1] = tested on: Mus musculus; assay: In vivo suppression of pentylenetetrazole-induced convulsions by the compound at the mentioned dose of, 10, i.p. (mg/kg); out of 6 tested animals; assay type: functional
Summary of the method: (§1)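 Mice were dosed ip with compound or vehicle (10 mL/kg). Pentylenetetrazole 85 mg/kg sc was given 1 h later. Mice were housed individually and watched for 30 min for clonic convulsions, scored present or absent. Results are reported as number convulsed over number tested.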

[2] = tested on: Mus musculus; assay: In vivo Horizontal screen test for motor impairment by the compound at the mentioned dose of 10, i.p. (mg/kg); out of 6 tested animals; assay type: functional
Summary of the method: (§2)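 Mice were dosed ip with compound or vehicle (10 mL/kg). After 1 h, just before sc pentylenetetrazole, they were placed on an inverted horizontal screen. Passing meant climbing to the top side within 1 min. Results are reported as number passed over number tested.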

[3] = molecular target: GABA-A receptor; anion channel; assay: In vitro binding affinity to the Gamma-aminobutyric acid A receptor complex in presence of GABA in rat cerebellum tissue; assay type: tissue-based
[4] = molecular target: T1, GABA-A receptor; anion channel (Rattus norvegicus) (UniProt O09028+P15431+P18506+P18508+P19969+P20236+P23574+P23576+P28471+P28473+P30191+P62813+P63079+P63138+Q91ZM7+Q9ES14); assay: Ratio of IC50 in the presence and absence of GABA.; assay type: functional
[5] = molecular target: GABA-A receptor; anion channel; assay: In vitro binding affinity to the Gamma-aminobutyric acid A receptor complex in absence of GABA in rat cerebellum tissue; assay type: tissue-based
[6] = tested on: Mus musculus; assay: In vivo suppression of pentylenetetrazole-induced convulsions by the compound at the mentioned dose of, 1, i.p. ( mg/kg); out of 6 tested animals; assay type: functional; summary of the method: as §1
[7] = tested on: Mus musculus; assay: In vivo Horizontal screen test for motor impairment by the compound at the mentioned dose of 1, i.p. ( mg/kg); out of 6 tested animals; assay type: functional; summary of the method: as §2
[8] = tested on: Mus musculus; assay: In vivo suppression of pentylenetetrazole-induced convulsions by the compound at the mentioned dose of, 100, i.p. ( mg/kg); out of 6 tested animals; assay type: functional; summary of the method: as §1
[9] = tested on: Mus musculus; assay: In vivo Horizontal screen test for motor impairment by the compound at the mentioned dose of 100, i.p. ( mg/kg); out of 6 tested animals; assay type: functional; summary of the method: as §2
[10] = tested on: Mus musculus; assay: In vivo suppression of pentylenetetrazole-induced convulsions by the compound at the mentioned dose of, 30, i.p. (mg/kg); out of 6 tested animals; assay type: functional
Summary of the method: (§3)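 Mice received compound or vehicle (10 mL/kg) po or ip. After 1 h they got pentylenetetrazole 85 mg/kg sc. They were housed individually and observed 30 min for clonic convulsions (present/absent). Result given as number convulsed/number tested.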

[11] = tested on: Mus musculus; assay: In vivo Horizontal screen test for motor impairment by the compound at the mentioned dose of 30, i.p. (mg/kg); out of 6 tested animals; assay type: functional
Summary of the method: (§4)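 Mice were dosed orally or ip (vehicle 10 mL/kg). At 1 h, just before PTZ, each was placed on an inverted horizontal screen and scored pass/fail for climbing to the top side within 1 min. Result given as number passed/number tested.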

[12] = molecular target: T1, GABA-A receptor; anion channel (Rattus norvegicus); assay: Relative binding to GABA-A receptor in the presence and absence of GABA; assay type: functional
[13] = tested on: Mus musculus; assay: In vivo Horizontal screen test for motor impairment by the compound at the mentioned dose of 10, i.p. (mg/kg); out of 12 tested animals; assay type: functional; summary of the method: as §4
[14] = tested on: Mus musculus; assay: In vivo suppression of pentylenetetrazole-induced convulsions by the compound at the mentioned dose of, 30, p.o. (mg/kg); out of 12 tested animals; assay type: functional; summary of the method: as §3
[15] = tested on: Mus musculus; assay: In vivo Horizontal screen test for motor impairment by the compound at the mentioned dose of 30, i.p. (mg/kg); out of 11 tested animals; assay type: functional; summary of the method: as §4
[16] = tested on: Mus musculus; assay: In vivo Horizontal screen test for motor impairment by the compound at the mentioned dose of 1, i.p. ( mg/kg); out of 12 tested animals; assay type: functional; summary of the method: as §4
[17] = tested on: Mus musculus; assay: In vivo Horizontal screen test for motor impairment by the compound at the mentioned dose of 30, p.o. (mg/kg); out of 12 tested animals; assay type: functional; summary of the method: as §4
[18] = tested on: Mus musculus; assay: In vivo suppression of pentylenetetrazole-induced convulsions by the compound at the mentioned dose of, 1, i.p. ( mg/kg); out of 12 tested animals; assay type: functional; summary of the method: as §3
[19] = tested on: Mus musculus; assay: In vivo suppression of pentylenetetrazole-induced convulsions by the compound at the mentioned dose of, 10, i.p. (mg/kg); out of 12 tested animals; assay type: functional; summary of the method: as §3
[20] = tested on: Mus musculus; assay: In vivo suppression of pentylenetetrazole-induced convulsions by the compound at the mentioned dose of, 30, i.p. (mg/kg); out of 11 tested animals; assay type: functional; summary of the method: as §3

## CCCCc1ccc(C2=NN(P(=O)(OCC)c3ccccc3)CCC2)cc1 (configuration not stated)
[1]
  Induced convulsion: 5 number convulsed
[2]
  Horizontal screen: 5 number passed
[3]
  pIC50: 6.14
[4]
  GS: 1.5
[5]
  pIC50: 5.95

## CCOP(=O)(c1ccccc1)N1CCCC(c2ccc(Cl)c(Cl)c2)=N1 (configuration not stated)
[1]
  Induced convulsion: 6 number convulsed
[2]
  Horizontal screen: 5 number passed
[3]
  pIC50: 5.98
[6]
  Induced convulsion: 6 number convulsed
[7]
  Horizontal screen: 5 number passed
[4]
  GS: 1.3
[5]
  pIC50: 5.86

## CCCCc1ccc(S(=O)(=O)N2CCCC(c3ccc(CC(C)C)cc3)=N2)cc1
[3]
  pIC50: < 4.96
[5]
  pIC50: < 4.96

## CCOP(=O)(c1ccccc1)N1CCCC(c2ccc(F)cc2)=N1 (configuration not stated)
[3]
  pIC50: 5.00
[4]
  GS: 1.1
[5]
  pIC50: < 4.96

## O=P(OC1CCCC1)(c1ccccc1)N1CCCC(c2ccc(Cl)c(Cl)c2)=N1 (configuration not stated)
[4]
  GS: 32.6

## CC(C)OP(=O)(c1ccccc1)N1CCCC(c2ccc(Cl)c(Cl)c2)=N1 (configuration not stated)
[3]
  pIC50: 5.85
[4]
  GS: 7.1
[5]
  pIC50: 5.00
[8]
  Induced convulsion: 4 number convulsed
[9]
  Horizontal screen: 0 number passed

## COP(=O)(c1ccccc1)N1CCCC(c2ccc(Cl)c(C(F)(F)F)c2)=N1 (configuration not stated)
[3]
  pIC50: 5.18
[4]
  GS: 1.3
[5]
  pIC50: 5.08

## CCCCCCc1ccc(C2=NN(S(=O)(=O)c3ccc(I)cc3)CCC2)cc1
[3]
  pIC50: < 4.96
[5]
  pIC50: < 4.96

## CCCCc1ccc(C2=NN(S(=O)(=O)c3ccc(I)cc3)CCC2)cc1
[10]
  Induced convulsion: 6 number convulsed
[11]
  Horizontal screen: 3 number passed
[3]
  pIC50: 6.11
[5]
  pIC50: 5.00
[12]
  GABA shift: 13.7

## COP(=O)(c1ccccc1)N1CCCC(c2ccc(F)cc2)=N1 (configuration not stated)
[3]
  pIC50: 5.00
[4]
  GS: 1.1
[5]
  pIC50: < 4.96

## CCCCc1ccc(C2=NN(S(=O)(=O)c3ccccc3)CCC2)cc1
[3]
  pIC50: 5.96
[4]
  GS: 10
[5]
  pIC50: < 4.96
[8]
  Induced convulsion: 5 number convulsed
[9]
  Horizontal screen: 4 number passed

## CCCCc1ccc(C2=NN(S(=O)(=O)c3ccc(Cl)cc3)CCC2)cc1
[3]
  pIC50: < 4.96
[5]
  pIC50: < 4.96

## C[C@]12CC[C@@H](O)C[C@@H]1CC[C@@H]1[C@@H]2CC[C@]2(C)[C@@H](C(=O)CO)CC[C@@H]12
[3]
  pIC50: 7.05
[4]
  GS: 33.9
[5]
  pIC50: 5.52

## COP(=O)(c1ccccc1)N1CCCC(c2ccccc2)=N1 (configuration not stated)
[3]
  pIC50: < 4.96

## CC(C)c1ccc(C2=NN(S(=O)(=O)c3ccc(I)cc3)CCC2)cc1
[3]
  pIC50: 5.20
[4]
  GS: 1.7
[5]
  pIC50: < 4.96

## CCOP(=O)(c1ccccc1)N1CCCC(c2ccc(Cl)c(C(F)(F)F)c2)=N1 (configuration not stated)
[3]
  pIC50: 5.96
[4]
  GS: 4.9
[5]
  pIC50: 5.27

## COc1ccc(C2=NN(P(=O)(OC)c3ccccc3)CCC2)cc1 (configuration not stated)
[3]
  pIC50: 5.19
[4]
  GS: 1.7
[5]
  pIC50: < 4.96

## CC(=O)[C@H]1CC[C@H]2[C@@H]3CC[C@H]4C[C@H](O)CC[C@]4(C)[C@H]3CC[C@]12C [BREXANOLONE]
[3]
  pIC50: 7.10
[4]
  GS: 32.6
[5]
  pIC50: 5.58

## CCCCc1ccc(S(=O)(=O)N2CCCC(c3ccc(CC)cc3)=N2)cc1
[3]
  pIC50: 5.74
[4]
  GS: 2.1
[5]
  pIC50: 5.42

## CCCCc1ccc(C2=NN(S(=O)(=O)c3ccc(C)cc3)CCC2)cc1
[3]
  pIC50: 5.66
[4]
  GS: 5
[5]
  pIC50: < 4.96

## COP(=O)(c1ccccc1)N1CCCC(c2ccc(Br)cc2)=N1 (configuration not stated)
[3]
  pIC50: < 4.96
[5]
  pIC50: < 4.96

## CCc1ccc(C2=NN(S(=O)(=O)c3ccc(I)cc3)CCC2)cc1
[3]
  pIC50: 6.05
[4]
  GS: 11.1
[5]
  pIC50: 5.00

## CC(C)Cc1ccc(C2=NN(S(=O)(=O)c3ccc(I)cc3)CCC2)cc1
[3]
  pIC50: < 4.96
[5]
  pIC50: < 4.96

## CCCCc1ccc(C2=NN(S(=O)(=O)c3ccc(CCCC)cc3)CCC2)cc1
[13]
  Horizontal screen: 12 number passed
[3]
  pIC50: 6.68
[14]
  Induced convulsion: 12 number convulsed
[4]
  GS: 52.4
[15]
  Horizontal screen: 10 number passed
[16]
  Horizontal screen: 11 number passed
[17]
  Horizontal screen: 12 number passed
[18]
  Induced convulsion: 9 number convulsed
[5]
  pIC50: < 4.96
[19]
  Induced convulsion: 8 number convulsed
[20]
  Induced convulsion: 10 number convulsed

## CCCCc1ccc(C2=NN(P(=O)(OC)c3ccccc3)CCC2)cc1 (configuration not stated)
[3]
  pIC50: 6.30
[4]
  GS: 4
[5]
  pIC50: 5.70

## CCCCc1ccc(S(=O)(=O)N2CCCC(c3ccc(C(C)C)cc3)=N2)cc1
[3]
  pIC50: 5.00
